Bioassay records from PubChem BioAssay.
M5 ag: human M5 muscarinic receptor agonists, primary screen, CHO-K1 cells, Fluo-8 calcium fluorescence. hit rate 0.19% among 360,000. CHO-K1 hM5 cells; 0% DMSO wells, 100% maximal acetylcholine response. activation, % at 3 µM;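 active = activation above the run's mean over test compounds plus 3 SD, cut at about 23% in these data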;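 also: signal is peak over basal fluorescence ratio across the kinetic read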
Target sequence (P08912 whole entry, looked up): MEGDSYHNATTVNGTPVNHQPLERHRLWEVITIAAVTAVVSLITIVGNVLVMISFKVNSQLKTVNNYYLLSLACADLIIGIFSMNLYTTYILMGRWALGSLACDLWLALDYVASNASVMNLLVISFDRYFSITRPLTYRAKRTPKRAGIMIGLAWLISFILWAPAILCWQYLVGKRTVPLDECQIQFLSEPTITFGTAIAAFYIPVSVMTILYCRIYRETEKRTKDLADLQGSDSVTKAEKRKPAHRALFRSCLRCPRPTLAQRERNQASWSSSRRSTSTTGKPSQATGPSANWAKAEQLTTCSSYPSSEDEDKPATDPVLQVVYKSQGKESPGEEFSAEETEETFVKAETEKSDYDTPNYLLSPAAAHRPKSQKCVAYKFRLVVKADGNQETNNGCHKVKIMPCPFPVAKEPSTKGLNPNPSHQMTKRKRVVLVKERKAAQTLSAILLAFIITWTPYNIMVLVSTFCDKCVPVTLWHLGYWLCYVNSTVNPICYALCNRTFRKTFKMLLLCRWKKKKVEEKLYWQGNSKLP
CHRM5 PAM: human M5 muscarinic receptor positive allosteric modulators, primary screen, CHO-K1 cells, Fluo-8 calcium fluorescence | Muscarinic acetylcholine receptor M5 (Homo sapiens), P08912 | CHO-K1 hM5, ACh EC20 PAM; 0% = ACh EC20, 100% = ACh EC100 | activation, % at 3 µM | hit rate 0.3% among 360,000 | AID 624038, 2012;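 active = activation above the run cutoff, the mean activation of all test compounds plus 3 SD, cut at about 18% in these data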
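system = human M5 receptor in CHO-K1 cells | reagent = EC20 acetylcholine as agonist stimulus | compound dosing = single-point, 3 µM nominal | incubation = Fluo-8 loading 80 min at 37 °C plus 30 min room temperature | detection = Fluo-8 calcium dye fluorescence, kinetic read | benchmarks = low control EC20 acetylcholine (0%), high control EC100 acetylcholine (100%)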
CHRM4 antagonist: human M4 muscarinic receptor antagonists, primary screen, CHO cells, Fluo-8 calcium fluorescence; hit rate 0.73% among 360,000; inhibition, % at 3 µM; Muscarinic acetylcholine receptor M4 (Homo sapiens), P08173; CHO-hM4 cells, ACh EC80; AID 624125, 2012;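 active = inhibition above its plate's cutoff, the mean inhibition of sample wells plus 3 SD, cut at about 27% in these data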;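 also: 0% = acetylcholine EC80 with DMSO and 100% = DMSO without agonist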
M5 antag: human M5 muscarinic receptor antagonists, primary screen, CHO cells, Fluo-8 calcium fluorescence; hit rate 0.59% among 360,000; Muscarinic acetylcholine receptor M5 (Homo sapiens), P08912; CHO-hM5 cells, ACh EC80; inhibition, % at 3 µM;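 active = inhibition above a per-plate cutoff, the mean of that plate's test compounds plus 3 SD, cut at about 27% in these data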;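 also: 0% = acetylcholine EC80 with DMSO and 100% = DMSO without agonist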
M4 ag: human M4 muscarinic receptor agonists, primary screen, CHO-K1 cells, Fluo-8 calcium fluorescence; CHO-K1 hM4/Gqi5; vehicle 0%, full acetylcholine response 100%; AID 624127, 2012; Muscarinic acetylcholine receptor M4 (Homo sapiens), P08173; hit rate 0.14% among 360,000; activation, % at 3 µM;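 active = activation above the run mean over all test wells plus 3 SD, cut at about 32% in these data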;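 also: peak over basal fluorescence ratio per well then scaled between controls; 0% = DMSO wells and 100% = acetylcholine at EC100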
CHRM4 PAM: human M4 muscarinic receptor positive allosteric modulators, primary screen, CHO-K1 cells, Fluo-8 calcium fluorescence; Muscarinic acetylcholine receptor M4 (Homo sapiens), P08173; CHO-K1 hM4/Gqi5, ACh EC20; 0% = ACh EC20, 100% = maximal ACh; activation, % at 3 µM; hit rate 0.4% among 360,000; AID 624126, 2012;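 active = activation above its plate's cutoff, the mean activation of sample wells plus 3 SD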
Active calls of the source: *. Sampled rows, rich in hits. Any-hit rate of the full collection: about 1.8%.

SMILES	M5 ag	CHRM5 PAM	CHRM4 antagonist	M5 antag	M4 ag	CHRM4 PAM
Cc1ccc(C(=O)OCC(=O)NCCc2ccc(F)cc2)cc1S(=O)(=O)N1CCOCC1	2	-3	8	10	4	2
COc1ccc(C(=O)N/N=C/c2cc(Br)ccc2O)cc1OC	-2	3	-5	-4	8	6
Cc1c(C(c2ccc(O)cc2)c2c(C)n(C)n(-c3ccccc3)c2=O)c(=O)n(-c2ccccc2)n1C	1	-13	-4	31*	12	-8
COCCNc1ncnc2c1ncn2[C@H]1CN(Cc2cc(OC)c(OC)c(OC)c2)C[C@@H](CO)O1	1	-7	-1	3	0	-6
COc1cc2c3c(c1OC)C(=O)CC3CCCC2 (stereo not given)	-6	1	4	-2	0	-5
COc1ccc(C(=O)OCC(=O)NCCCc2ccccc2)c(OC)c1	-2	-5	11	9	3	-4
CNC(=S)Nn1cnc2ccccc21	3	22*	-1	-15	0	8
Cc1sc(NC(=O)c2ccco2)nc1-c1ccc2c(c1)CC(C)N2C(=O)C1CC1 (stereo not given)	5	-16	32*	18	17	-15
CCCCNC(=O)C1(C)CCCCN1C(=O)c1ccc2sccc2c1 (stereo not given)	0	-1	7	8	0	-4
CC1=CC(C/C(C)=C/COc2ccc3ccc(=O)oc3c2)OC1=O (stereo not given)	1	-2	-15	7	9	35*
COc1cc(OC)c(OC)cc1CNC(=O)c1cccc(S(=O)(=O)N2CCc3ccccc3C2)c1	8	-16	-5	0	17	-3
O=[N+]([O-])c1ccc(Nc2ccccc2)c2nonc12	7	-8	-8	-1	21	-11
CC1(C(=O)NS(=O)(=O)c2cccc(C#N)c2)CCN1C(=O)Cc1ccc(-c2ccccc2)cc1 (stereo not given)	0	-1	4	11	-1	0
CCC(=O)c1ccc(OCC(=O)Nc2cccc(S(=O)(=O)N(C)c3ccccc3)c2)cc1	1	-41	29*	34*	27	-11
COC(C[C@@H](O)[C@H](C)[C@@H](O)COCc1ccccc1)OC	-3	-14	36*	5	3	-11
CCOc1ccc(S(=O)(=O)Nc2nc3ccccc3nc2-n2ccc(=NC(=O)c3ccccc3C)cc2)cc1	30*	-18	9	40*	14	-20
COC(=O)c1cnn(-c2ccccc2)c1C(OC)OC	7	22*	-11	-12	2	8
Cc1nc(C)c(C(=O)N2CCCC(C(=O)c3ccc4ccccc4c3)C2)s1 (stereo not given)	1	-4	-5	11	9	-7
COc1cccc(C(C)(O)c2nc(-c3cccc4cccnc34)cs2)c1 (stereo not given)	-1	-4	-25	-7	8	-3
CCOc1cc(/C=C2\CCC/C(=C\c3cc(Cl)c(O)c(OCC)c3)C2=O)cc(Cl)c1O	-4	-11	47*	22	3	-23
COC(=O)C1=NN(C(=O)c2cccc(Br)c2)C(O)(c2ccc(Cl)cc2)C1 (stereo not given)	16	-11	2	3	39*	-5
CC(=O)Oc1ccccc1Cn1c(C)c(C(=O)N(C)Cc2ccc(F)cc2)sc1=O	4	-8	9	-2	3	-4
Cc1cc(N2CCC(C)CC2)nc(-c2ccccc2O)n1	-8	15	-17	-10	-2	-6
CCOC(=O)C1CCCN(C(=O)C(CCSC)NC(=O)COc2ccccc2)C1 (stereo not given)	4	-4	-8	1	3	7
CCOc1ccc(NS(=O)(=O)c2ccc(C(=O)NCC(c3ccco3)N3CCCC3)cc2)cc1 (stereo not given)	12	5	-15	6	34*	-1
SMILES	M5 ag	CHRM5 PAM	CHRM4 antagonist	M5 antag	M4 ag	CHRM4 PAM
Cc1cccc(N2CCN(C(=O)CCn3c(=S)[nH]c4cc5c(cc4c3=O)OCO5)CC2C)c1 (stereo not given)	4	-6	40*	-2	6	31*
CC(=O)c1ccc(OCc2cc(C(=O)N(C)CCOc3ccc(C)cc3)no2)cc1	4	-11	5	1	14	-9
CC(C)c1ccccc1OCCCCCN1CCOCC1	-18	-26	32*	6	1	-13
O=C(C[n+]1cc(-c2ccc(F)cc2)n2c1CCC2)N1c2ccccc2Sc2ccccc21	-8	-19	81*	97*	1	-17
O=C1NC(=S)N/C1=C/c1cccc2ccccc12	-4	-7	-16	14	0	5
Cc1sc2nc(CN3CCCC3)nc(N3CCN(C(=O)c4ccco4)CC3)c2c1C	-4	9	0	-4	2	-6
CN(C)S(=O)(=O)c1ccc(-c2csc(N/N=C/c3ccc(O)cc3)n2)cc1	-1	-14	29*	24	19	-25
Cc1cccc(NC(=O)CNC(=O)Cc2ccc3c(c2)OCCO3)c1C	5	-6	1	-4	2	4
Cc1c(CCOC(=O)c2ccccc2)sc[n+]1CC(=O)c1ccc(Br)cc1	-6	-18	28*	28*	1	-16
CCOc1ccccc1OCC(=O)Nc1ccc(N2CCOCC2)cc1N1CCOCC1	2	-4	6	9	2	0
c1ccc(-c2cncnc2)cc1	7	20*	8	-9	2	4
OC(CNCC1(N2CCCCC2)CCCCC1)COc1ccc(Cl)cc1Cl (stereo not given)	-14	26*	-8	-8	5	-3
CCOC(=O)c1c(NC(=O)COc2cccc3c2CCN(CC)C3=O)sc2c1CCC2	5	9	4	-3	2	22*
CC(=O)OCC(=O)[C@@]1(OC(C)=O)[C@@H](C)C[C@H]2[C@@H]3C[C@H](F)C4=CC(=O)C=C[C@]4(C)[C@@]3(F)[C@@H](O)C[C@@]21C	0	-16	41*	9	1	-15
CCOc1ccc(/C=N/NC(=O)CC(=O)NCc2ccccc2)cc1	4	28*	-5	-2	0	7
Oc1cc2c(cc1O)[C@H]1c3ccc(O)c(O)c3OC[C@@]1(O)C2	2	4	6	5	0	0
CCS(=O)(=O)Nc1cccc(-c2cn3c(n2)SCC3)c1	-2	1	-1	-5	1	1
CCN(C(=O)COC(=O)CCCc1c[nH]c2ccccc12)c1c(N)n(Cc2ccccc2)c(=O)[nH]c1=O	-1	-4	-27	7	0	7
O=c1c2ccccc2sc2ccc(NCCCN3CCOCC3)cc12	18	-10	-15	18	33*	0
